In the library only some 1.8% were active in any assay of this set; here they are far more common.
CHRM5 antagonist: antagonists of human muscarinic M5 receptor (CHRM5). CHO-hM5 cells, Fluo-8 calcium fluorescence, ACh EC80. inhibition, % at 3 µM. hit rate 0.59% among 360,000;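 active = inhibition above a per-plate cutoff, the mean of that plate's test compounds plus 3 SD, cut at about 27% in these data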;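 also: 0% = acetylcholine EC80 with DMSO and 100% = DMSO without agonist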
Target sequence (P08912 whole entry, looked up): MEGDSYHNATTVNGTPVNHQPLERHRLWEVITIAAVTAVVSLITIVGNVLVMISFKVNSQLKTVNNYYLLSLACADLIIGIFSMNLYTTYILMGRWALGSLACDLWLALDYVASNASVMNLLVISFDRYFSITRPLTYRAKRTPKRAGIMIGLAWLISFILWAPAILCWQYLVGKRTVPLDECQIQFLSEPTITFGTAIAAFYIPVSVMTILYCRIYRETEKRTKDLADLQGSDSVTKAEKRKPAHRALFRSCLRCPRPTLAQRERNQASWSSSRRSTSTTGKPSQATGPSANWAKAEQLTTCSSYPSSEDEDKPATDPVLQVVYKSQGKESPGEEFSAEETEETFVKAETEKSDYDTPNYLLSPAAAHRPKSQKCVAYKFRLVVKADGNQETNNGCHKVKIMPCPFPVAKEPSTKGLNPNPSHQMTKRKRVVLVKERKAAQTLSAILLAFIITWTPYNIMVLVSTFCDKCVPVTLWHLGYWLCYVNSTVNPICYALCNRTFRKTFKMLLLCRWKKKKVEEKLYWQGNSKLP
M5 ag: CHRM5 agonism in calcium assay. CHO-K1 hM5 cells, Fluo-8 calcium fluorescence; 0% DMSO wells, 100% maximal acetylcholine response. hit rate 0.19% among 360,000. P08912. activation, % at 3 µM;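 active = activation above the run's mean over test compounds plus 3 SD, cut at about 23% in these data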;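 also: signal is peak over basal fluorescence ratio across the kinetic read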
M5 PAM: CHRM5 positive allosteric modulation. P08912. CHO-K1 hM5, Fluo-8 calcium, ACh EC20 PAM; 0% = ACh EC20, 100% = ACh EC100. activation, % at 3 µM. hit rate 0.3% among 360,000;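 active = activation above the run cutoff, the mean activation of all test compounds plus 3 SD, cut at about 18% in these data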
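Measured by: Fluo-8 calcium fluorescence; material: human M5 receptor in CHO-K1 cells; schedule: Post-acetylcholine fluorescence recording 140 s; benchmarks: low control EC20 acetylcholine (0%), high control EC100 acetylcholine (100%); read-out: Max/basal fluorescence ratio as % of EC20–EC100 ACh window; compound: single dose, 3 µM nominal final test concentration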
M4 antag: antagonists of human muscarinic M4 receptor (CHRM4); CHO-hM4 cells, ACh EC80, Fluo-8 calcium fluorescence; hit rate 0.73% among 360,000; inhibition, % at 3 µM; P08173;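 active = inhibition above its plate's cutoff, the mean inhibition of sample wells plus 3 SD, cut at about 27% in these data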;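 also: 0% = acetylcholine EC80 with DMSO and 100% = DMSO without agonist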
M4 ag: agonists of human muscarinic M4 receptor (CHRM4); CHO-K1 hM4/Gqi5, Fluo-8 calcium fluorescence; vehicle 0%, full acetylcholine response 100%; activation, % at 3 µM; hit rate 0.14% among 360,000;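 active = activation above the run mean over all test wells plus 3 SD, cut at about 32% in these data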;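 also: peak over basal fluorescence ratio per well then scaled between controls; 0% = DMSO wells and 100% = acetylcholine at EC100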
M4 PAM: potentiates acetylcholine response at human M4 receptor; P08173; CHO-K1 hM4/Gqi5, Fluo-8 calcium fluorescence, ACh EC20; 0% = ACh EC20, 100% = maximal ACh; hit rate 0.4% among 360,000; activation, % at 3 µM;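 active = activation above its plate's cutoff, the mean activation of sample wells plus 3 SD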
Numbers without * were called inactive.

SMILES	CHRM5 antagonist	M5 ag	M5 PAM	M4 antag	M4 ag	M4 PAM
O=C(Oc1cccc2cccnc12)c1ccc(N2C(=O)C3C4CCC(C4)C3C2=O)cc1 (stereo unspecified)	2	2	7	10	1	26*
CNc1ncnc2c1ncn2[C@H]1CN(Cc2ccc(OC)cc2)C[C@@H](CO)O1	-6	1	-1	-6	1	3
COCCN1CCC(CNCc2c(C(=O)N3CCCCC3)nc3c(C)cccn23)C1 (stereo unspecified)	-3	6	23*	-5	1	0
Cc1n[nH]c(C)c1S(=O)(=O)N1CCC(C(=O)Nc2cccc(F)c2)CC1	-6	-4	5	-4	2	4
CC1CN(C)C(C)c2c1oc1ccc(N)cc21 (stereo unspecified)	-3	-1	20*	-10	1	5
CCOC(=O)C1CCN(S(=O)(=O)c2ccc3c(c2)CC(C)N3C(=O)C2CCC2)CC1 (stereo unspecified)	14	-3	-6	1	7	7
O=C1N=c2ccccc2=C1c1sc(NS(=O)(=O)Cc2ccccc2)nc1O	2	0	4	5	0	-10
O=S(=O)(c1cccc2ccccc12)N1CCC2CC1c1cc(-c3ccc4c(c3)OCO4)ccc12 (stereo unspecified)	-12	0	4	-26	1	8
CCCn1cc(CN2CCCC(C(=O)c3cccc(OC(C)C)c3)C2)c(C)n1 (stereo unspecified)	15	-9	-6	6	3	-10
CC(=O)Nc1ccc2c(c1)CCc1ccccc1-2	-2	0	1	-20	3	0
O=C(CSCc1ccc(C(=O)O)cc1)Nc1ccc2ccccc2c1	2	3	-5	34*	1	13
CSc1ccccc1NC(=O)CN1CCCCC1C (stereo unspecified)	35*	-7	-17	10	-1	-1
Cc1ccc(N(CCC#N)C(=O)COC(=O)C2CCN(S(=O)(=O)c3ccc4c(c3)OCCO4)CC2)cc1	13	-4	-7	10	4	-4
Cc1cccc(OC(=O)C2C(c3ccccc3)C(C(=O)O)C2c2ccccc2)c1 (stereo unspecified)	-2	2	-5	21	2	31*
CC1(c2ccc(OC(F)F)cc2)NC(=O)N(CC(=O)Nc2cccc(F)c2)C1=O (stereo unspecified)	25	45*	1	26*	98*	-23
COc1ccc(NC(=O)c2cn(-c3ccccc3)nc2-c2ccncc2)cc1	5	-4	-7	1	3	0
C[C@H](CO)N1C[C@H](C)[C@@H](CN(C)S(=O)(=O)c2cccs2)Oc2ccc(NC(=O)Nc3ccc4c(c3)OCO4)cc2C1=O	14	-2	-4	10	1	-1
C[C@H](CO)N1C[C@H](C)[C@H](CN(C)S(=O)(=O)c2cccs2)Oc2ccc(NC(=O)Nc3ccc4c(c3)OCO4)cc2CC1=O	12	-2	-2	41*	1	-16
CCCOc1ccc(C2C(C(=O)c3ccco3)=C(O)C(=O)N2CCCn2ccnc2)cc1OC (stereo unspecified)	7	0	1	-4	1	5
O=C1Nc2ccccc2-n2nnnc2C1N1CCN(c2ccc(C(F)(F)F)cc2[N+](=O)[O-])CC1 (stereo unspecified)	8	24*	2	2	27	0
Clc1cccc(-c2ccc(-c3nc4ccccn4c3NCc3ccccc3)cc2)c1	14	0	-17	29*	6	-9
CCCCNc1c(-c2ccc(OC)c(Sc3ccc(OC)cc3)c2)nc2cnccn12	19	-2	-14	16	13	-3
Cc1cc(NC(=O)COC(=O)c2cccc(S(=O)(=O)N(C)C3CCCCC3)c2)no1	4	-4	-5	30*	3	9
O=c1c2cnn(-c3ccc(F)cc3)c2ncn1Cc1cccnc1	-2	2	29*	-16	4	4
CCOC(=O)CP(=O)(c1ccccc1)c1ccccc1	0	3	-3	4	0	4
SMILES	CHRM5 antagonist	M5 ag	M5 PAM	M4 antag	M4 ag	M4 PAM
CCOC(=O)c1cnc2c(ccc3ccccc32)c1NCCN(C)C	-1	10	10	12	1	-4
COc1ccccc1CNC(=O)C1=CCN(S(=O)(=O)c2ccc(C)cc2)CC1	-1	1	19*	24	2	5
CC(=O)Nc1c(Cl)cnn(-c2ccccc2)c1=O	-11	0	22*	-13	1	-6
c1ccc(COc2ncnc3c2ncn3CCCNCC2CCCO2)cc1 (stereo unspecified)	3	-3	-5	6	-1	-1
O=C(CN1CCN(c2ccccc2)CC1)Nc1ccc2c(c1)CCC2	-5	-3	0	-6	1	21*
OCC1(Cc2ccccc2)CCN(CCCC2CCCC2)CC1	7	-17	-17	49*	8	-55
CCN(C(=O)c1ccc(Cl)cc1[N+](=O)[O-])c1ccccc1C	3	-9	-1	5	1	-10
COc1cccc(Nc2nnc(SCC(=O)Nc3sccc3C(N)=O)s2)c1	9	3	-24	29*	19	-45
NCCCC(=O)N1c2ccccc2Sc2ccc(Cl)cc21	77*	-11	-23	64*	2	-19
CCN(CC)C(=O)CSc1nnc(-c2ccccn2)n1-c1ccccc1OC	-14	2	11	31*	2	20
CN(C)C(=O)CSc1nc(-c2cccs2)c(-c2cccs2)[nH]1	10	-5	-4	7	0	-8
COc1cc(C(=O)Nn2cnnc2)ccc1OC(F)F	-1	-1	10	6	2	1
CNC(=S)N/N=C/c1c2ccccc2c(Cl)c2ccccc12	23	-3	-1	4	2	-4
CC(CNC(=O)c1cc(COc2ccc3ncccc3c2)on1)c1ccccc1 (stereo unspecified)	30*	6	-18	6	25	-11
CSc1ccc(CCNC(=O)Cn2ncc3c([nH]c4ccccc43)c2=O)cc1	19	-4	-3	16	2	15*
CCC1(CC)NC(=O)N(CC(=O)OCC(=O)Nc2ccc(F)c(F)c2F)C1=O	2	5	-2	-9	1	2
COc1ccc(C)cc1NC(=O)NC1CC(=O)N(c2ccc3c(c2)OCCO3)C1 (stereo unspecified)	1	2	-6	-3	2	-1
CC1CCCCN1C/C=C/c1ccccc1[N+](=O)[O-] (stereo unspecified)	11	-12	-21	34*	2	-27
CCCCC(c1nc2ccccc2[nH]1)n1c(=O)c(-c2ccccc2)nc2cc(C)c(C)cc21 (stereo unspecified)	11	0	-4	-2	2	21*
CC(=O)N1N=C(c2ccc(C)cc2)OC1c1cccnc1 (stereo unspecified)	2	-1	0	7	0	-10
